16 compounds from paper PMC8419108 (Molecular Cancer Therapeutics, 2021) can be followed below.

By IC50 is commonly meant the midpoint of a concentration-inhibition curve. The low end stands for inhibition by little substance, the high end for a need for much substance.

Assay [1] concerns RAS-deficient MEFs reconstituted with BRAF^V600E. The assay can be described thus: Immunoblot analysis of cell signaling in BRAF^V600E MEFs. In kind it is cell-based, mouse. The following applies: 1 hour treatment. An outline of the steps: (§1)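 RAS-deficient MEFs reconstituted with KRAS^Q61R or BRAF^V600E were grown in DMEM with 10% FBS at 37°C, 5% CO₂. Cells were plated at about 70% confluency and treated 48 h later for 1 h. They were lysed in NP-40 buffer (pH 8.0) for 15 min at 4°C, equalised by Bradford, and immunoblotted for pERK and total ERK. Blots are representative of ≥2 independent experiments.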
(A western blot detects proteins with antibodies after separation by electrophoresis.)

Assay [2] has as its system MCF10A cells stably expressing Halo-KRAS^G12V. In words: Immunoblot analysis of cell signaling in KRAS^G12V-MCF10A cells. In kind it is cell-based. To be noted: 1 hour treatment.
In assay [3] the test system is RAS-deficient MEFs reconstituted with KRAS^Q61R. In words: Immunoblot/immunoprecipitation analysis of cell signaling in KRAS^Q61R MEFs. The class given is cell-based, mouse. An outline of the steps: as §1
The target of assay [4] is KRAS^Q61R/CRAF^WT interaction (Homo sapiens, UniProt P01116+P04049, Q61R). In words: NanoBRET assay of Halo-KRAS^Q61R/Nano-CRAF^WT binding in live 293FT cells. In kind it is cell-based. On the technique in general: Bioluminescence resonance energy transfer reports proximity on the nanometre scale.
In another assay the target is KRAS^G12D (Homo sapiens, UniProt P01116, G12D). In words: SPR binding to captured avi-KRAS^G12D-GppNHp. To be noted: GppNHp-loaded KRAS^G12D; 100–1.56 μmol/L. In a few lines:
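Avi-KRAS^G12D (aa 2–188) loaded with GppNHp was captured on a Neutravidin-coupled CM5 chip in a Biacore S200. Compounds were injected as a 2-fold series from 100 to 1.56 µmol/L over 2,300 RU, or singly at 100 µmol/L over 3,800 RU. Buffer was HEPES pH 7.5 with NaCl, Tween 20, MgCl₂ and 2.5% DMSO. Reference-cell and buffer responses were subtracted, with DMSO-mismatch correction.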
(In general: In SPR one partner is held on a chip, and binding of the other changes the refractive index at the surface.)

For another assay, the target named is CRAF-RBD (Homo sapiens, UniProt P04049). In words: SPR binding to captured avi-CRAF-RBD. The following applies: 100–1.56 μmol/L. An outline of the steps:
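Avi-tagged CRAF-RBD (aa 52–131) was captured on a Neutravidin-coupled CM5 chip in a Biacore S200. A 2-fold series from 100 to 1.56 µmol/L was injected over 1,785 RU, and single 100 µmol/L doses over 3,000 RU. Reference-cell and buffer responses were subtracted, and DMSO mismatches were corrected with a standard curve.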

The next assay relates to KRAS^G12V or CRAF-RBD. The assay can be described thus: SPR analysis, result summarised over both targets. The class given is binding. To be noted: single dose 100 μmol/L or dose-response 100–1.56 μmol/L.

Regarding `COc1cc(/C=C(\C#N)C(N)=O)cc(CSc2nc3ccccc3s2)c1O` [AG825], the “pERK levels (ERK activation)” value is on record as “pERK levels were reduced” in assay [1]; “increased RAS-dependent ERK activation” in assay [2]; “increased RAS-dependent ERK activation” in assay [3] (1 hour treatment, immunoblot). Further, in assay [3] (10 μmol/L for 1 hour), the “BRAF/CRAF dimer formation (CRAF immunoprecipitation probed for BRAF)” value is reported as “increase the detection of heterodimerized CRAF/BRAF complexes”.

Compound `C[C@@H]1O[C@@H](O[C@H]2[C@H](O[C@H]3CO[C@@H](O[C@H]4CC[C@]5(C)[C@H]6CC[C@]78OC[C@@]9(CC[C@](C)(C=O)C[C@H]97)[C@H](O)C[C@@]8(C)[C@]6(C)CC[C@H]5C4(C)C)[C@H](O[C@@H]4O[C@H](CO)[C@@H](O)[C@H](O)[C@H]4O)[C@H]3O)O[C@H](CO)[C@@H](O)[C@@H]2O)[C@H](O)[C@H](O)[C@H]1O` [Ardisiacrispin B] registered an IC50 in assay [4] of 5 µM.

Turning to `Clc1ccc(C(c2ccc(Cl)cc2)n2cc[n+](CC(OCc3ccc(Cl)cc3Cl)c3ccc(Cl)cc3Cl)c2)cc1` (centres unmarked) [Calmidazolium chloride], the IC50 in assay [4] worked out at 3.6 µM. Besides, at KRAS^G12D, the “SPR binding to KRAS^G12D” value is “non-selective and non-saturable binding”. Further, at CRAF-RBD, the “SPR binding to CRAF-RBD” value was “non-selective and non-saturable binding”.

Compound `CCOc1nc2cccc(C(=O)OC(C)OC(=O)OC3CCCCC3)c2n1Cc1ccc(-c2ccccc2-c2nnn[nH]2)cc1` (centres unmarked) [Candesartan cilexetil] gave an IC50 in assay [4] of 5.4 µM.

Compound `CN1C(=O)[C@]2(Cc3cn([C@]45C[C@@]67SS[C@@](CO)(C(=O)N6[C@H]4Nc4ccccc45)N(C)C7=O)c4ccccc34)SS[C@@]1(CO)C(=O)N2C` [Chetomin] returned an IC50 in assay [4] of 2.9 µM.

In turn, `CC(C)=CCC[C@]1(C)C=Cc2c(O)c3c(c(CC=C(C)C)c2O1)O[C@]12C(=C[C@@H]4C[C@H]1C(C)(C)O[C@@]2(C/C=C(/C)C(=O)O)C4=O)C3=O` [Gambogic acid] gave an IC50 in assay [4] of 1.7 µM.

In turn, `CN1C(=O)[C@]23CC4=CC=C[C@H](O)[C@H]4N2C(=O)[C@@]1(CO)SS3` [Gliotoxin] gave an IC50 in assay [4] of 2.8 µM. The “pERK levels (ERK activation)” value is listed as “inhibit RAS-dependent ERK activation” in assay [2] and “inhibit RAS-dependent ERK activation” in assay [3] (1 hour treatment, immunoblot).

On to `Cc1cc2c(C(C)C)c(O)c(O)c(C=O)c2c(O)c1-c1c(C)cc2c(C(C)C)c(O)c(O)c(C=O)c2c1O` [Gossypol], for which the IC50 in assay [4] stood at 5.2 µM.

Consider `CC(C)(C)CC(C)(C)NCC(O)COc1ccc(C(C)(C)c2ccc(OCC(O)CNC(C)(C)CC(C)(C)C)cc2)cc1.Cl` (centres unmarked) [NSC145366], for which the “pERK levels (ERK activation)” value in assay [1] is recorded as “suppressed pERK levels”; in assay [2] it was “inhibited ERK activation”; in assay [3] (1 hour treatment, immunoblot) it was “inhibited ERK activation”.

Regarding `CC(C)=C[C@H]1C[C@H](C)[C@]2(CC[C@]3(C)C[C@H]4[C@H](C(=O)C[C@@]4(C)O)/C(C=O)=C\C[C@H]32)O1` [Ophiobolin A], in the assay with KRAS^G12V or CRAF-RBD, the “SPR binding to KRAS or the CRAF-RBD” value is “inability to detect binding”. For the same compound, the IC50 in assay [4] came to 1.08 µM. Besides, in assay [2], the “pERK levels (ERK activation)” value is recorded as “dose-dependent decrease”; the “pMEK levels (phosphorylation and activation of MEK)” value is listed as “dose-dependent decrease”; the “phosphorylation of endogenous CRAF on S338 (pS338-CRAF)” value is listed as “reduced the phosphorylation of CRAF on S338”. Further, in assay [3] (1 hour treatment, immunoblot), the “pERK levels (ERK activation)” value is “reduced pERK levels in a dose-dependent manner” and the “phosphorylation of endogenous CRAF on S338 (pS338-CRAF)” value is “reduced the phosphorylation of CRAF on S338”.

As for `CN(C)CCOc1ccc(-c2nc(-c3ccncc3)c(-c3ccc4c(c3)CC/C4=N\O)[nH]2)cc1` [SB590885], the “increase of the Halo-KRAS^Q61R/Nano-CRAF^WT interaction (BRET signal)” value in assay [4] (0.5 and 1 μmol/L for 4 hours, normalized BRET signal) is given as “approximately 35%”.

In the case of `CC(C)(C)c1ccc(C(O)CCCN2CCC(C(O)(c3ccccc3)c3ccccc3)CC2)cc1` (centres unmarked) [Terfenadine], the IC50 in assay [4] was determined as 6 µM.

Consider `C/C=C(/C)C(=O)O[C@H]1C(C)=C2[C@H]([C@@H]1OC(=O)CCCCCCC)[C@@](C)(OC(C)=O)C[C@H](OC(=O)CCC)[C@@]1(O)[C@H]2OC(=O)[C@@]1(C)O` [Thapsigargin], for which the IC50 in assay [4] was 14 µM.

Turning to `CN1CCN(CCCN2c3ccccc3Sc3ccc(C(F)(F)F)cc32)CC1` [Trifluoperazine], in assay [4], the IC50 is 14.3 µM.

In assay [4], `COc1cc(CCN)c2c(c1OC)SSSSS2` [Varacin] had an IC50 of 9.5 µM.

With Swinhopeptolide, at KRAS^G12D, the “SPR binding to KRAS^G12D” value is “slow on/off rates and possible non-specific binding”. Further, the “SPR binding to CRAF-RBD” value on CRAF-RBD was “slow on/off rates and possible non-specific binding”.
